Assay results: ChEMBL document CHEMBL1123548 (J Med Chem, 1986)

Tests used:
Adenosine receptor A2a = Adenosine receptor A2a (Cavia porcellus, UniProt P46616); experiment: Compound was evaluated for its ability to antagonise cyclic [3H]AMP accumulation in [3H]adenine-labeled guinea pig cerebral cortical slices.; format: functional
Adenosine receptor A1 = target: T1, Adenosine receptor A1 (Rattus norvegicus, UniProt P25099); experiment: Ability to inhibit binding of 1 nM [3H]cyclohexyladenosine to adenosine A1 receptor in rat cerebral cortical membranes; format: cell membranes, Membrane
T1 sequence (P25099 whole entry): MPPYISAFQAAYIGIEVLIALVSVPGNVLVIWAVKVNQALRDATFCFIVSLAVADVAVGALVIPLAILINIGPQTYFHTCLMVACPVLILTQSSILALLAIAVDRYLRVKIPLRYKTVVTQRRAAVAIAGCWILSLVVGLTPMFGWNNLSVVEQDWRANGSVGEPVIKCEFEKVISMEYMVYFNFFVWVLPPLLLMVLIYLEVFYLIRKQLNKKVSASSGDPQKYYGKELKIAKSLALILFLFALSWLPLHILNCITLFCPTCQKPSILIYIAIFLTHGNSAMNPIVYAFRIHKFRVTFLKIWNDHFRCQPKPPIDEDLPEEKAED
In short: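 Displacement of 1 nM N6-[3H]cyclohexyladenosine from A1 sites in rat cerebral cortical membranes by a range of xanthine concentrations. Each point was run in triplicate in at least two separate experiments. IC50 was determined and converted to Ki. Values are mean ± SEM of two to five determinations.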

Cavia porcellus = species on record: Cavia porcellus; experiment: Selectivity was expressed as the ratio is Ki of adenosine A1 receptor to that of adenosine A2 receptor
[1] = target: Adenosine receptor A1 (Rattus norvegicus) (UniProt P25099); experiment: Inactive Selectivity was expressed as the ratio is Ki of A1-[…]

Sequence of Adenosine receptor A2a (P46616 whole entry): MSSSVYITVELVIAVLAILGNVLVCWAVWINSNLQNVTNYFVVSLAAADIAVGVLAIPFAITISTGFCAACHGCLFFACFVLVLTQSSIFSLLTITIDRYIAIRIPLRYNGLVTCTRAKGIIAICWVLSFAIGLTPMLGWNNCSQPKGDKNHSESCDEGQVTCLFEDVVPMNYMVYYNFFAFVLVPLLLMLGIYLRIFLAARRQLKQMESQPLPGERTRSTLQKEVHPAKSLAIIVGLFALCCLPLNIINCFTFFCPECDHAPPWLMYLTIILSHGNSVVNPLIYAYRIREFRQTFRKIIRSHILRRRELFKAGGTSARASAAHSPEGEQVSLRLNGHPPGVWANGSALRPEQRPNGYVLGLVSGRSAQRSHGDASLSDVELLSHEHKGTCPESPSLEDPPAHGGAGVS

SMILES | Ki (Adenosine receptor A2a) [µM] | Ki (Adenosine receptor A1) [µM] | Selectivity ratio (Cavia porcellus) | Selectivity ratio [1]
Cn1c(=O)n(CCO)c(=O)c2[nH]cnc21 | 50 | 85 | 1.7 | –
CC(C)Cn1c(=O)c2nc[nH]c2n(CC(C)C)c1=O | – | 0.5 | 0.3 | –
CCCn1cnc2c1c(=O)n(C)c(=O)n2C | 11 | 21 | – | 1.9
C=CCn1cnc2c1c(=O)n(CCC)c(=O)n2CCC | 0.7 | 1.9 | 2.7 | –
CCCn1c(=O)n(C)c(=O)c2c1ncn2C | 9 | 24 | 2.7 | –
C=CCn1c(=O)c2c(ncn2C)n(CC=C)c1=O | 4 | 18 | 4.5 | –
C=CCn1c(=O)c2c(ncn2C)n(C)c1=O | 6.5 | 47 | 7.2 | –
CC(=O)OCCn1cnc2c1c(=O)n(C)c(=O)n2C | 68 | 40 | 0.6 | –
CCn1c(=O)c2nc[nH]c2n(C)c1=O | 5 | 15 | 3 | –
C#CCn1cnc2c1c(=O)n(C)c(=O)n2C | 4.1 | 12 | 2.9 | –
CC(C)n1c(=O)n(C)c(=O)c2[nH]cnc21 | 6 | 12 | 2 | –
Cn1c(=O)c2c(ncn2CCCl)n(C)c1=O [7-CHLOROETHYLTHEOPHYLLINE] | 4.5 | 8 | 1.8 | –
CCn1c(=O)c2nc[nH]c2n(CC)c1=O | 3 | 3.3 | 1.1 | –
CCCn1c(=O)c2nc[nH]c2n(CCC)c1=O | – | – | 0.3 | –
CCCn1c(=O)c2c(ncn2CCC)n(CCC)c1=O | 1.4 | 2.6 | 1.9 | –
CCCn1c(=O)c2c(ncn2C)n(CCC)c1=O | 1.2 | 7 | 5.8 | –

SMILES | Ki (Adenosine receptor A2a) [µM] | Ki (Adenosine receptor A1) [µM] | Selectivity ratio (Cavia porcellus) | Selectivity ratio [1]
C#CCn1cnc2c1c(=O)n(CCC)c(=O)n2CCC | 0.4 | 0.6 | 1.5 | –
CC(C)Cn1c(=O)n(C)c(=O)c2nc[nH]c21 | – | – | 0.9 | –
CCCn1cnc2c1c(=O)n(C)c(=O)n2CC(C)C | 11 | 13 | 1.2 | –
C=CCn1cnc2c1c(=O)n(C)c(=O)n2CC(C)C | 8.5 | 13 | 1.5 | –
C=CCn1c(=O)c2nc[nH]c2n(CC=C)c1=O | – | 10 | 2 | –
CC(C)Cn1c(=O)n(C)c(=O)c2c1ncn2C | 7 | 19 | 2.7 | –
C#CCn1c(=O)c2c(ncn2C)n(C)c1=O | 6 | – | 7.5 | –
CCCn1c(=O)c2c(ncn2C)n(C)c1=O | 5 | 38 | 9.5 | –
O=c1c2[nH]cnc2n(Cc2ccccc2)c(=O)n1Cc1ccccc1 | 14 | 2 | 0.14 | –
CC(C)Cn1c(=O)n(C)c(=O)c2c1ncn2Cc1ccccc1 | 11 | 9 | 0.8 | –
C=CCn1cnc2c1c(=O)n(C)c(=O)n2C | 10 | 33 | 3.3 | –
CCCn1c(=O)c2c(ncn2Cc2ccccc2)n(CCC)c1=O | 1.5 | 1 | 0.7 | –
Cn1c(=O)c2nc[nH]c2n(CCO)c1=O | 80 | 60 | 0.8 | –
Cn1c(=O)c2c(ncn2CCO)n(C)c1=O [ETOFYLLINE] | 135 | 105 | 0.8 | –
C#CCn1cnc2c1c(=O)n(C)c(=O)n2CC(C)C | 2.8 | 3.1 | 1.1 | –
Cn1c(=O)c2c(ncn2Cc2ccccc2)n(C)c1=O | 14 | 6 | 0.4 | –
